Measurements taken from ChEMBL document CHEMBL1148787, “Novel substituted (pyridin-3-yl)phenyloxazolidinones: antibacterial agents with reduced activity against monoamine oxidase A and increased solubility” (J Med Chem, 2007).
Values after ≈ are worked out from the molar mass of the structure shown.

Experiments:
Staphylococcus aureus = experiment: Antibacterial activity against methicillin-susceptible Staphylococcus aureus AP601055; assay type: functional
How it was run: (§1)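 CLSI broth microdilution, 64 to 0.06 µg/mL, 2% DMSO final. Media: S. aureus, Mueller Hinton broth; H. influenzae, MHB plus 0.5% yeast extract, 15 µg/mL hematin, 1.5 µg/mL NAD; S. pneumoniae, MHB plus 0.65% lysed horse blood. 35 °C, aerobic (S. aureus) or 5% CO2.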

[1] = AUC in Wistar rat at 10 mg/kg, iv; assay type: ADME, organism-based; design: dose 10 mg/kg, route intravenous; settings: plasma
How it was run: (§2)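 Groups of three Wistar Han rats; bolus injection via cannulated jugular vein at 2 or 10 mg/kg. Serial 200 µL whole-blood samples at time intervals; plasma levels by LC-MS/MS; parameters by noncompartmental analysis.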

[2] = Half life in Wistar rat at 10 mg/kg, iv; assay type: ADME, organism-based; design: dose 10 mg/kg, route intravenous; settings: in vivo; how it was run: as §2
[3] = Clearance in Wistar rat at 10 mg/kg, iv; assay type: ADME, organism-based; design: dose 10 mg/kg, route intravenous; settings: in vivo; how it was run: as §2
Haemophilus influenzae = experiment: Antibacterial activity against Haemophilus influenzae ATCC 51907; assay type: functional; how it was run: as §1
[4] = biological target: T1, Amine oxidase [flavin-containing] A (Homo sapiens, UniProt P21397); experiment: Inhibition of human liver MAOA expressed in yeast
T1 sequence (P21397 whole entry): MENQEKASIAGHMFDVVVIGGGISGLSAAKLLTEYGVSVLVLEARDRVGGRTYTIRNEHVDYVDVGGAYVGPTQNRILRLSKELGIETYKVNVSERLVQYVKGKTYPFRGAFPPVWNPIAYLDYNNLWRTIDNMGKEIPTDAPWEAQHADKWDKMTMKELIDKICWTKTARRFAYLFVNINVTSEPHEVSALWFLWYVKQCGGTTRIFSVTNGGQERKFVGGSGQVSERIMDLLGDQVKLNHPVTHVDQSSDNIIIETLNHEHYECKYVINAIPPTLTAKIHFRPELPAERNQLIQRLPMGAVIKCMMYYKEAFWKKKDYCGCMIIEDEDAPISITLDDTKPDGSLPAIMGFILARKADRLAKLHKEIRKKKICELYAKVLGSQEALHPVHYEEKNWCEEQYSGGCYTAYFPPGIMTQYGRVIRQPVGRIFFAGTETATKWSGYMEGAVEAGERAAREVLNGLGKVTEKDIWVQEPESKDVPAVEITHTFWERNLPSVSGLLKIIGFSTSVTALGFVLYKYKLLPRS

[5] = Solubility by nephelometric analysis; assay type: physicochemical
How it was run: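 Nephelometry after diluting compounds into the MAO-A assay mixture (100 mM potassium phosphate, pH 7.4).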

[6] = Volume of distribution in Wistar rat at 10 mg/kg, iv; assay type: ADME, organism-based; design: dose 10 mg/kg, route intravenous; settings: in vivo, read-out: Vdss; how it was run: as §2
Streptococcus pneumoniae [7] = experiment: Antibacterial activity against penicillin-susceptible Streptococcus pneumoniae AP671401; assay type: functional; how it was run: as §1
[8] = Oral bioavailability in Wistar rat at 10 mg/kg, po; assay type: ADME, organism-based; settings: in vivo
How it was run: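 Wistar Han rats, groups of three; 10 mg/kg given by oral gavage, compared against iv dosing. Serial whole-blood sampling, plasma drug by LC-MS/MS, noncompartmental pharmacokinetic analysis.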

Streptococcus pneumoniae [9] = experiment: Antibacterial activity against linezolid-resistant Streptococcus pneumoniae; assay type: functional
How it was run: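 Broth microdilution per CLSI guidelines. Compounds were dissolved in 100% DMSO and diluted to 2% DMSO (v/v), 64 to 0.06 µg/mL, in 2.2% (w/v) Mueller Hinton broth with 0.65% (v/v) lysed horse blood. Plates were incubated at 35 °C in 5% CO2 and read at 620 nm.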

Homo sapiens = species on record: Homo sapiens; experiment: Protein binding in human plasma; settings: read-out: PPB (converted)

## C[C@H](O)c1ccc(-c2ccc(N3C[C@H](Cn4ccnn4)OC3=O)cc2F)cn1
Staphylococcus aureus
  MIC: 0.5 µg/mL (≈ 1.3 µM)
[1]
  AUC: 6700 ng·h/mL
[2]
  half-life: 60 min
[3]
  clearance: 25 mL/min/kg
Haemophilus influenzae
  MIC: 2 µg/mL (≈ 5.22 µM)
[4]
  Ki: 5.9 µM
[5]
  solubility kinetic: > 400 µM
[6]
  Vd: 1.3 L/kg
Streptococcus pneumoniae [7]
  MIC: < 0.06 µg/mL
[8]
  bioavailability: 100%
Streptococcus pneumoniae [9]
  MIC: 1 µg/mL (≈ 2.61 µM)

## CO[C@@H](C)c1ccc(-c2ccc(N3C[C@H](Cn4ccnn4)OC3=O)cc2F)cn1
Staphylococcus aureus
  MIC: 1 µg/mL (≈ 2.52 µM)
Haemophilus influenzae
  MIC: 16 µg/mL (≈ 40.3 µM)
[4]
  Ki: 2.5 µM
[5]
  solubility kinetic: > 400 µM
Streptococcus pneumoniae [7]
  MIC: 0.25 µg/mL (≈ 0.629 µM)
Streptococcus pneumoniae [9]
  MIC: 4 µg/mL (≈ 10.1 µM)

## CC(C)(O)c1ccc(-c2ccc(N3C[C@H](Cn4ccnn4)OC3=O)cc2F)cn1
Staphylococcus aureus
  MIC: 1 µg/mL (≈ 2.52 µM)
Haemophilus influenzae
  MIC: 8 µg/mL (≈ 20.1 µM)
[4]
  Ki: 6 µM
[5]
  solubility kinetic: 200 µM (≈ 79.5 µg/mL)
Streptococcus pneumoniae [7]
  MIC: 0.25 µg/mL (≈ 0.629 µM)
Streptococcus pneumoniae [9]
  MIC: 2 µg/mL (≈ 5.03 µM)

## O=C1O[C@@H](Cn2ccnn2)CN1c1ccc(-c2ccc(C(O)CO)nc2)c(F)c1 (stereo not given in full)
Staphylococcus aureus
  MIC: 0.25 µg/mL (≈ 0.626 µM)
[1]
  AUC: 3900 ng·h/mL
[2]
  half-life: 27 min
[3]
  clearance: 43 mL/min/kg
Homo sapiens
  fraction unbound: 0.54
Haemophilus influenzae
  MIC: 1 µg/mL (≈ 2.5 µM)
[5]
  solubility kinetic: > 400 µM
[6]
  Vd: 1 L/kg
Streptococcus pneumoniae [7]
  MIC: < 0.06 µg/mL
Streptococcus pneumoniae [9]
  MIC: 1 µg/mL (≈ 2.5 µM)

## O=C1O[C@@H](Cn2ccnn2)CN1c1ccc(-c2ccc(C(O)C3CCNCC3)nc2)c(F)c1 (stereo not given in full)
Staphylococcus aureus
  MIC: 64 µg/mL (≈ 141 µM)
Haemophilus influenzae
  MIC: 64 µg/mL (≈ 141 µM)
[4]
  Ki: 136 µM
[5]
  solubility kinetic: > 400 µM
Streptococcus pneumoniae [7]
  MIC: 4 µg/mL (≈ 8.84 µM)
Streptococcus pneumoniae [9]
  MIC: 32 µg/mL (≈ 70.7 µM)

## CC(C)NCC(O)c1ccc(-c2ccc(N3C[C@H](Cn4ccnn4)OC3=O)cc2F)cn1 (stereo not given in full)
Staphylococcus aureus
  MIC: 4 µg/mL (≈ 9.08 µM)
Haemophilus influenzae
  MIC: 4 µg/mL (≈ 9.08 µM)
[4]
  Ki: > 178 µM
[5]
  solubility kinetic: > 400 µM
Streptococcus pneumoniae [7]
  MIC: 0.5 µg/mL (≈ 1.14 µM)
Streptococcus pneumoniae [9]
  MIC: 2 µg/mL (≈ 4.54 µM)

## CN(C)CC(O)c1ccc(-c2ccc(N3C[C@H](Cn4ccnn4)OC3=O)cc2F)cn1 (stereo not given in full)
Staphylococcus aureus
  MIC: 4 µg/mL (≈ 9.38 µM)
Haemophilus influenzae
  MIC: 4 µg/mL (≈ 9.38 µM)
[4]
  Ki: > 178 µM
[5]
  solubility kinetic: > 400 µM
Streptococcus pneumoniae [7]
  MIC: 0.25 µg/mL (≈ 0.586 µM)
Streptococcus pneumoniae [9]
  MIC: 2 µg/mL (≈ 4.69 µM)

## CC(=O)c1ccc(-c2ccc(N3C[C@H](Cn4ccnn4)OC3=O)cc2F)cn1
Staphylococcus aureus
  MIC: 0.25 µg/mL (≈ 0.656 µM)
Haemophilus influenzae
  MIC: 2 µg/mL (≈ 5.24 µM)
[4]
  Ki: 0.7 µM
[5]
  solubility kinetic: 50 µM (≈ 19.1 µg/mL)
Streptococcus pneumoniae [7]
  MIC: < 0.06 µg/mL
Streptococcus pneumoniae [9]
  MIC: 0.5 µg/mL (≈ 1.31 µM)

## O=C(c1ccc(-c2ccc(N3C[C@H](Cn4ccnn4)OC3=O)cc2F)cn1)C1CNC1
Staphylococcus aureus
  MIC: 8 µg/mL (≈ 18.9 µM)
Haemophilus influenzae
  MIC: 16 µg/mL (≈ 37.9 µM)
[4]
  Ki: 4.5 µM
[5]
  solubility kinetic: 200 µM (≈ 84.5 µg/mL)
Streptococcus pneumoniae [7]
  MIC: 1 µg/mL (≈ 2.37 µM)
Streptococcus pneumoniae [9]
  MIC: 4 µg/mL (≈ 9.47 µM)

## O=C(Cn1ccnc1)c1ccc(-c2ccc(N3C[C@H](Cn4ccnn4)OC3=O)cc2F)cn1
Staphylococcus aureus
  MIC: 0.25 µg/mL (≈ 0.559 µM)
Haemophilus influenzae
  MIC: 2 µg/mL (≈ 4.47 µM)
[4]
  Ki: > 12 µM
[5]
  solubility kinetic: 12.5 µM (≈ 5.59 µg/mL)
Streptococcus pneumoniae [9]
  MIC: 0.5 µg/mL (≈ 1.12 µM)

## COCc1ccc(-c2ccc(N3C[C@H](Cn4ccnn4)OC3=O)cc2F)cn1
Staphylococcus aureus
  MIC: 0.5 µg/mL (≈ 1.3 µM)
Haemophilus influenzae
  MIC: 4 µg/mL (≈ 10.4 µM)
[4]
  Ki: 1.7 µM
[5]
  solubility kinetic: 100 µM (≈ 38.3 µg/mL)
Streptococcus pneumoniae [7]
  MIC: 0.13 µg/mL (≈ 0.339 µM)
Streptococcus pneumoniae [9]
  MIC: 1 µg/mL (≈ 2.61 µM)

## CO[C@H](C)c1ccc(-c2ccc(N3C[C@H](Cn4ccnn4)OC3=O)cc2F)cn1
Staphylococcus aureus
  MIC: 1 µg/mL (≈ 2.52 µM)
Haemophilus influenzae
  MIC: 8 µg/mL (≈ 20.1 µM)
[4]
  Ki: 3 µM
[5]
  solubility kinetic: > 400 µM
Streptococcus pneumoniae [7]
  MIC: 0.25 µg/mL (≈ 0.629 µM)
Streptococcus pneumoniae [9]
  MIC: 2 µg/mL (≈ 5.03 µM)
